Drawing on ChEMBL document CHEMBL1149894, “Glycosidic constituents of the tubers of Gymnadenia conopsea” (J Nat Prod, 2008), this text covers Activity for nine compounds.

Calls of active or inactive are those of the source. No cut-off for these calls is given here.

Series [1] deals with T1, Acetylcholinesterase (Rattus norvegicus) (UniProt P37136).
T1 sequence (whole entry): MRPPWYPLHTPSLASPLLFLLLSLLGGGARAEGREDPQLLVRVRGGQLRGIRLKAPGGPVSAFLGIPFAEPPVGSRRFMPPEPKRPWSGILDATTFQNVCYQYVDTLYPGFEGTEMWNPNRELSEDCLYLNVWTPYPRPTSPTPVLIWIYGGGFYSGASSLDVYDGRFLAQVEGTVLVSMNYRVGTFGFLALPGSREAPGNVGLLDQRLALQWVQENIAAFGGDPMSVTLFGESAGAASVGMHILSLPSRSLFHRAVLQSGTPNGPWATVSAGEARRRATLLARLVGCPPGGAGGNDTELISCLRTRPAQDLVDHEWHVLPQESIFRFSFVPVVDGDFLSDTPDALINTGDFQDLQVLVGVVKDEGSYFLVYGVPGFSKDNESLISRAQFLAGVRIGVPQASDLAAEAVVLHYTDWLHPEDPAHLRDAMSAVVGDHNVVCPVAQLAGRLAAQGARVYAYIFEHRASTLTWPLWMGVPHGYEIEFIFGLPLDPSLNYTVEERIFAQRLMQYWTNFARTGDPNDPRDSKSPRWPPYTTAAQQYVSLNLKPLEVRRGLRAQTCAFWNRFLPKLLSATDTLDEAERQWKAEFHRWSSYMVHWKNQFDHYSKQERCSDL
Briefly: Inhibition of rat brain AChE at 10 uM by Ellman method. In short, it runs like this: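 Source: fresh rat brain homogenised in 9 volumes of ice-cold PBS, incubated with each test compound separately. Activity measured spectrophotometrically at 25 °C by the Ellman method; test compounds at 10^-5 M; donepezil as positive control; read as percent inhibition.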
(In Ellman's method for cholinesterases, released thiocholine reacts with DTNB.)

Series [2] has as its target T2, Amine oxidase [flavin-containing] B (Rattus norvegicus, UniProt P19643).
T2 sequence (P19643 whole entry): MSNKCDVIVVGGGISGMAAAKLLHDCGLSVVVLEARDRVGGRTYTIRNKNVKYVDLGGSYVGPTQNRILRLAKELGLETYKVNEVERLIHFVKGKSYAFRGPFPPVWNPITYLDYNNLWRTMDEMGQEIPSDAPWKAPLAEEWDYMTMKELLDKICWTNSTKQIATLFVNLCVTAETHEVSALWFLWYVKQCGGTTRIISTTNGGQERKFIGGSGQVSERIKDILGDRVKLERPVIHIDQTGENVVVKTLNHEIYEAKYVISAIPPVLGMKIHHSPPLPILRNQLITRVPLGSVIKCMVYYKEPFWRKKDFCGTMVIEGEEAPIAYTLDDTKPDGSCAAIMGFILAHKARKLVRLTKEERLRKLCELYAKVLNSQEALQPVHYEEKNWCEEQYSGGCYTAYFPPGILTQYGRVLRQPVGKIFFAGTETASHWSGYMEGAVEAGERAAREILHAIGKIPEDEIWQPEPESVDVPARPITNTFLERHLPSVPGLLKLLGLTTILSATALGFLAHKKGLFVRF
In words: Inhibition of rat brain monoamine oxidase B at 10 uM. The method in brief: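 Fresh rat brain homogenized in 9-fold volume of ice-cold PBS and incubated separately with each compound at 10^-5 M. MAO-B activity was determined by quantifying the oxidation product of benzylamine substrate. Pargyline was the positive control. The value is reported as an inhibition rate.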

Regarding `COC(=O)[C@@H](O)[C@](O)(CC(C)C)C(=O)OCc1ccc(O[C@@H]2O[C@H](CO)[C@@H](O)[C@H](O)[C@H]2O)cc1`, the outcome in series [1] was inactive. Besides, the Activity entry in series [2] is listed as “Not Active”.

As for `CC(C)C[C@](O[C@@H]1O[C@H](CO)[C@@H](O)[C@H](O)[C@H]1O)(C(=O)OCc1ccc(O[C@@H]2O[C@H](CO)[C@@H](O)[C@H](O)[C@H]2O)cc1)[C@H](O)C(=O)OCc1ccc(O[C@@H]2O[C@H](CO)[C@@H](O)[C@H](O[C@@H]3O[C@H](CO)[C@@H](O)[C@H](O)[C@H]3O)[C@H]2O)cc1`, the outcome in series [1] was inactive. In series [2], the Activity entry is listed as “Not Active”.

In the case of `CCOCc1ccc(O[C@@H]2O[C@H](CO)[C@@H](O)[C@H](O[C@@H]3O[C@H](CO)[C@@H](O)[C@H](O)[C@H]3O)[C@H]2O)cc1`, the result in series [1] was inactive. In addition, the Activity entry in series [2] was “Not Active”.

On to `CC(C)C[C@](CC(=O)OCc1ccc(O[C@@H]2O[C@H](CO)[C@@H](O)[C@H](O)[C@H]2O)cc1)(O[C@@H]1O[C@H](CO)[C@@H](O)[C@H](O)[C@H]1O)C(=O)O`, for which, in series [1], the outcome was inactive. Moreover, in series [2], the Activity result is on record as “Not Active”.

`CC(C)C[C@](O[C@@H]1O[C@H](CO)[C@@H](O)[C@H](O)[C@H]1O)(C(=O)OCc1ccc(O[C@@H]2O[C@H](CO)[C@@H](O)[C@H](O)[C@H]2O)cc1)C(O)C(=O)OCc1ccc(O[C@@H]2O[C@H](CO)[C@@H](O[C@H]3O[C@H](CO)[C@@H](O)[C@H](O)[C@H]3O)[C@H](O)[C@H]2O)cc1` (stereo partly drawn): the result in series [1] was inactive. In series [2], the Activity result was “Not Active”.

In the case of `OCc1ccc(O[C@@H]2O[C@H](CO)[C@@H](O)[C@H](O[C@@H]3O[C@H](CO)[C@@H](O)[C@H](O)[C@H]3O)[C@H]2O)cc1`, in series [1], the result was inactive. Further, in series [2], the Activity result was “Not Active”.

Turning to `CC(C)C[C@](O)(C(=O)OCc1ccc(O[C@@H]2O[C@H](CO)[C@@H](O)[C@H](O)[C@H]2O)cc1)[C@H](O)C(=O)OCc1ccc(O[C@@H]2O[C@H](CO[C@@H]3O[C@H](CO)[C@@H](O)[C@H](O)[C@H]3O)[C@@H](O)[C@H](O)[C@H]2O)cc1`, the result in series [1] was inactive. The Activity entry in series [2] is “Not Active”.

Take `OCc1ccc(O[C@@H]2O[C@H](CO)[C@@H](O[C@H]3O[C@H](CO)[C@@H](O)[C@H](O)[C@H]3O)[C@H](O)[C@H]2O)cc1`: in series [1], the result was inactive. In series [2], the Activity entry is on record as “Not Active”.

Consider `OCc1ccc(O[C@@H]2O[C@H](CO)[C@@H](O[C@@H]3O[C@H](CO)[C@@H](O)[C@H](O)[C@H]3O)[C@H](O)[C@H]2O)cc1`, for which the outcome in series [1] was inactive. Further, the Activity entry in series [2] is “Not Active”.
